Experimental data: ChEMBL document CHEMBL4689842, “EUbOPEN Chemogenomics Library wave 1” (2021)

Tested on: HEK-293T
Experiment: Multiplex assay against HEK293T;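 as to Population Tubulin-Different-Phenotype (%): share of the cells with healthy nuclei that show this phenotype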
Format: toxicity, cell-based
Conditions: human
Outline: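 Live cells were stained at seeding with Hoechst33342, BioTracker Green Microtubule Cytoskeleton Dye, MitoTracker Red and Annexin V Alexa Fluor 680, then imaged on a CQ1 microscope at 37°C and 5% CO2 after compound addition. CellPathfinder machine-learning gating split cells into Hoechst high-intensity objects or normal cells. Normal cells were split into healthy, pyknosed or fragmented nuclei, and pyknosed cells into mitotic or apoptotic. Tubulin, mitochondrial-mass and membrane-permeability phenotypes are per cents of healthy-nucleus cells.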

[1] = 12 h, 1 µM, compound concentration 1 uM, replicate 1
[2] = 12 h, 1 µM, compound concentration 1 uM, replicate 2
[3] = 12 h, 10 µM, compound concentration 10 uM, replicate 1
[4] = 12 h, 10 µM, compound concentration 10 uM, replicate 2
[5] = 24 h, 1 µM, compound concentration 1 uM, replicate 1
[6] = 24 h, 1 µM, compound concentration 1 uM, replicate 2
[7] = 24 h, 10 µM, compound concentration 10 uM, replicate 1
[8] = 24 h, 10 µM, compound concentration 10 uM, replicate 2
[9] = 48 h, 1 µM, compound concentration 1 uM, replicate 1
[10] = 48 h, 1 µM, compound concentration 1 uM, replicate 2
[11] = 48 h, 10 µM, compound concentration 10 uM, replicate 1
[12] = 48 h, 10 µM, compound concentration 10 uM, replicate 2

COc1ccc(NS(=O)(=O)c2sc3ccc(Cl)cc3c2C)cc1N1CCNCC1.Cl
Population Apoptotic (%) [1]: 40%
Population Fragmented Nuclei (%) [1]: 17%
Population Healthy Nuclei (%) [1]: 36%
Population Hoechst High Intensity Objects (%) [1]: 35%
Population Membrane Permeable-Phenotype (%) [1]: 5%
Population Mitochondria Different-Phenotype (%) [1]: 66%
Population Mitotic Cells (%) [1]: 59%
Population Normal (%) [1]: 64%
Population Pyknosed Nuclei (%) [1]: 45%
Population Tubulin-Different-Phenotype (%) [1]: 32%
Total Cell Count [1]: 385
Population Apoptotic (%) [2]: 15%
Population Fragmented Nuclei (%) [2]: 5%
Population Healthy Nuclei (%) [2]: 41%
Population Hoechst High Intensity Objects (%) [2]: 3%
Population Membrane Permeable-Phenotype (%) [2]: 15%
Population Mitochondria Different-Phenotype (%) [2]: 25%
Population Mitotic Cells (%) [2]: 84%
Population Normal (%) [2]: 96%
Population Pyknosed Nuclei (%) [2]: 53%
Population Tubulin-Different-Phenotype (%) [2]: 39%
Total Cell Count [2]: 233
Population Apoptotic (%) [3]: 71%
Population Fragmented Nuclei (%) [3]: 7%
Population Healthy Nuclei (%) [3]: 33%
Population Hoechst High Intensity Objects (%) [3]: 12%
Population Membrane Permeable-Phenotype (%) [3]: 4%
Population Mitochondria Different-Phenotype (%) [3]: 99%
Population Mitotic Cells (%) [3]: 28%
Population Normal (%) [3]: 87%
Population Pyknosed Nuclei (%) [3]: 59%
Total Cell Count [3]: 350
Population Apoptotic (%) [4]: 57%
Population Fragmented Nuclei (%) [4]: 3%
Population Healthy Nuclei (%) [4]: 16%
Population Hoechst High Intensity Objects (%) [4]: 4%
Population Membrane Permeable-Phenotype (%) [4]: 6%
Population Mitochondria Different-Phenotype (%) [4]: 86%
Population Mitotic Cells (%) [4]: 42%
Population Normal (%) [4]: 95%
Population Pyknosed Nuclei (%) [4]: 79%
Population Tubulin-Different-Phenotype (%) [4]: 96%
Total Cell Count [4]: 186
Population Apoptotic (%) [5]: 46%
Population Fragmented Nuclei (%) [5]: 21%
Population Healthy Nuclei (%) [5]: 40%
Population Hoechst High Intensity Objects (%) [5]: 39%
Population Membrane Permeable-Phenotype (%) [5]: 2%
Population Mitochondria Different-Phenotype (%) [5]: 61%
Population Mitotic Cells (%) [5]: 53%
Population Normal (%) [5]: 60%
Population Pyknosed Nuclei (%) [5]: 38%
Population Tubulin-Different-Phenotype (%) [5]: 43%
Total Cell Count [5]: 399
Population Apoptotic (%) [6]: 22%
Population Fragmented Nuclei (%) [6]: 4%
Population Healthy Nuclei (%) [6]: 58%
Population Hoechst High Intensity Objects (%) [6]: 2%
Population Membrane Permeable-Phenotype (%) [6]: 4%
Population Mitochondria Different-Phenotype (%) [6]: 36%
Population Mitotic Cells (%) [6]: 77%
Population Normal (%) [6]: 97%
Population Pyknosed Nuclei (%) [6]: 36%
Population Tubulin-Different-Phenotype (%) [6]: 54%
Total Cell Count [6]: 278
Population Apoptotic (%) [7]: 74%
Population Fragmented Nuclei (%) [7]: 10%
Population Healthy Nuclei (%) [7]: 34%
Population Hoechst High Intensity Objects (%) [7]: 21%
Population Membrane Permeable-Phenotype (%) [7]: 4%
Population Mitochondria Different-Phenotype (%) [7]: 98%
Population Mitotic Cells (%) [7]: 25%
Population Normal (%) [7]: 78%
Population Pyknosed Nuclei (%) [7]: 54%
Population Tubulin-Different-Phenotype (%) [7]: 97%
Total Cell Count [7]: 356
Population Apoptotic (%) [8]: 90%
Population Fragmented Nuclei (%) [8]: 4%
Population Healthy Nuclei (%) [8]: 25%
Population Hoechst High Intensity Objects (%) [8]: 8%
Population Membrane Permeable-Phenotype (%) [8]: 2%
Population Mitochondria Different-Phenotype (%) [8]: 97%
Population Mitotic Cells (%) [8]: 9%
Population Normal (%) [8]: 91%
Population Pyknosed Nuclei (%) [8]: 70%
Total Cell Count [8]: 187
Population Apoptotic (%) [9]: 47%
Population Fragmented Nuclei (%) [9]: 23%
Population Healthy Nuclei (%) [9]: 51%
Population Hoechst High Intensity Objects (%) [9]: 29%
Population Membrane Permeable-Phenotype (%) [9]: 1%
Population Mitochondria Different-Phenotype (%) [9]: 37%
Population Mitotic Cells (%) [9]: 52%
Population Normal (%) [9]: 70%
Population Pyknosed Nuclei (%) [9]: 25%
Population Tubulin-Different-Phenotype (%) [9]: 32%
Total Cell Count [9]: 493
Population Apoptotic (%) [10]: 15%
Population Fragmented Nuclei (%) [10]: 4%
Population Healthy Nuclei (%) [10]: 81%
Population Hoechst High Intensity Objects (%) [10]: 4%
Population Membrane Permeable-Phenotype (%) [10]: 3%
Population Mitochondria Different-Phenotype (%) [10]: 9%
Population Mitotic Cells (%) [10]: 84%
Population Normal (%) [10]: 95%
Population Pyknosed Nuclei (%) [10]: 14%
Population Tubulin-Different-Phenotype (%) [10]: 41%
Total Cell Count [10]: 485
Population Fragmented Nuclei (%) [11]: 13%
Population Healthy Nuclei (%) [11]: 39%
Population Hoechst High Intensity Objects (%) [11]: 26%
Population Membrane Permeable-Phenotype (%) [11]: 0%
Population Mitochondria Different-Phenotype (%) [11]: 100%
Population Normal (%) [11]: 73%
Population Pyknosed Nuclei (%) [11]: 47%
Population Tubulin-Different-Phenotype (%) [11]: 95%
Total Cell Count [11]: 367
Population Apoptotic (%) [12]: 77%
Population Fragmented Nuclei (%) [12]: 4%
Population Healthy Nuclei (%) [12]: 28%
Population Hoechst High Intensity Objects (%) [12]: 15%
Population Membrane Permeable-Phenotype (%) [12]: 6%
Population Mitochondria Different-Phenotype (%) [12]: 95%
Population Mitotic Cells (%) [12]: 22%
Population Normal (%) [12]: 84%
Population Pyknosed Nuclei (%) [12]: 67%
Population Tubulin-Different-Phenotype (%) [12]: 91%
Total Cell Count [12]: 188

CNC(=O)c1cc(Oc2ccc(NC(=O)Nc3cc(C(C)(C)C)nn3-c3ccc4ncccc4c3)c(F)c2)ccn1 [REBASTINIB]
Population Apoptotic (%) [1]: 22%
Population Fragmented Nuclei (%) [1]: 22%
Population Healthy Nuclei (%) [1]: 66%
Population Hoechst High Intensity Objects (%) [1]: 15%
Population Membrane Permeable-Phenotype (%) [1]: 11%
Population Mitochondria Different-Phenotype (%) [1]: 4%
Population Mitotic Cells (%) [1]: 77%
Population Normal (%) [1]: 84%
Population Pyknosed Nuclei (%) [1]: 10%
Population Tubulin-Different-Phenotype (%) [1]: 3%
Total Cell Count [1]: 638
Population Apoptotic (%) [2]: 11%
Population Fragmented Nuclei (%) [2]: 11%
Population Healthy Nuclei (%) [2]: 85%
Population Hoechst High Intensity Objects (%) [2]: 4%
Population Membrane Permeable-Phenotype (%) [2]: 7%
Population Mitochondria Different-Phenotype (%) [2]: 3%
Population Mitotic Cells (%) [2]: 88%
Population Normal (%) [2]: 95%
Population Pyknosed Nuclei (%) [2]: 3%
Population Tubulin-Different-Phenotype (%) [2]: 6%
Total Cell Count [2]: 1893
Population Apoptotic (%) [3]: 29%
Population Fragmented Nuclei (%) [3]: 11%
Population Healthy Nuclei (%) [3]: 41%
Population Hoechst High Intensity Objects (%) [3]: 16%
Population Membrane Permeable-Phenotype (%) [3]: 13%
Population Mitochondria Different-Phenotype (%) [3]: 34%
Population Mitotic Cells (%) [3]: 70%
Population Normal (%) [3]: 83%
Population Pyknosed Nuclei (%) [3]: 46%
Population Tubulin-Different-Phenotype (%) [3]: 88%
Total Cell Count [3]: 515
Population Apoptotic (%) [4]: 35%
Population Fragmented Nuclei (%) [4]: 3%
Population Healthy Nuclei (%) [4]: 78%
Population Hoechst High Intensity Objects (%) [4]: 6%
Population Membrane Permeable-Phenotype (%) [4]: 9%
Population Mitochondria Different-Phenotype (%) [4]: 55%
Population Mitotic Cells (%) [4]: 64%
Population Normal (%) [4]: 93%
Population Pyknosed Nuclei (%) [4]: 18%
Population Tubulin-Different-Phenotype (%) [4]: 97%
Total Cell Count [4]: 672
Population Apoptotic (%) [5]: 13%
Population Fragmented Nuclei (%) [5]: 19%
Population Healthy Nuclei (%) [5]: 74%
Population Hoechst High Intensity Objects (%) [5]: 12%
Population Membrane Permeable-Phenotype (%) [5]: 23%
Population Mitochondria Different-Phenotype (%) [5]: 2%
Population Mitotic Cells (%) [5]: 86%
Population Normal (%) [5]: 87%
Population Pyknosed Nuclei (%) [5]: 5%
Population Tubulin-Different-Phenotype (%) [5]: 3%
Total Cell Count [5]: 727
Population Apoptotic (%) [6]: 3%
Population Fragmented Nuclei (%) [6]: 28%
Population Healthy Nuclei (%) [6]: 69%
Population Hoechst High Intensity Objects (%) [6]: 8%
Population Membrane Permeable-Phenotype (%) [6]: 9%
Population Mitochondria Different-Phenotype (%) [6]: 0%
Population Mitotic Cells (%) [6]: 96%
Population Normal (%) [6]: 91%
Population Pyknosed Nuclei (%) [6]: 1%
Population Tubulin-Different-Phenotype (%) [6]: 7%
Total Cell Count [6]: 2966
Population Apoptotic (%) [7]: 46%
Population Fragmented Nuclei (%) [7]: 14%
Population Healthy Nuclei (%) [7]: 44%
Population Hoechst High Intensity Objects (%) [7]: 15%
Population Membrane Permeable-Phenotype (%) [7]: 8%
Population Mitochondria Different-Phenotype (%) [7]: 58%
Population Mitotic Cells (%) [7]: 53%
Population Normal (%) [7]: 84%
Population Pyknosed Nuclei (%) [7]: 40%
Population Tubulin-Different-Phenotype (%) [7]: 92%
Total Cell Count [7]: 485
Population Apoptotic (%) [8]: 43%
Population Fragmented Nuclei (%) [8]: 3%
Population Healthy Nuclei (%) [8]: 81%
Population Hoechst High Intensity Objects (%) [8]: 5%
Population Membrane Permeable-Phenotype (%) [8]: 7%
Population Mitochondria Different-Phenotype (%) [8]: 63%
Population Mitotic Cells (%) [8]: 56%
Population Normal (%) [8]: 94%
Population Pyknosed Nuclei (%) [8]: 15%
Population Tubulin-Different-Phenotype (%) [8]: 98%
Total Cell Count [8]: 674
